Experimental data taken from ChEMBL document CHEMBL1135574, “Carbocyclic dinucleoside polyphosphonates: interaction with HIV reverse transcriptase and antiviral activity” (J Med Chem, 2002).

Legend:
[1] = tested on: MT4; experiment: The concentration required to cause a 50% inhibition of HIV reproduction was determined in MT-4 cell culture for free forms; type: functional; settings: Homo sapiens, read-out: ID50 (the source's name)
Method in brief: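 HIV-1 strain GKV-4046 in MT-4 cells (2×10^6/mL, viability >90%), MOI 0.2–0.5; cells in RPMI-1640 with 10% FBS, 37 °C, 5% CO2. Infected cells grown 3 days with free compound at 0.001–100 μg/mL, triplicate per dose. p24 antigen measured by immunoassay; ID50 = concentration halving HIV reproduction; two independent experiments averaged.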

[2] = tested on: MT4; experiment: The concentration required to cause a 50% inhibition of cell proliferation was determined in MT-4 cell culture.; type: functional; settings: Homo sapiens, read-out: CD50 (the source's name)
Method in brief: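 Uninfected MT-4 cells grown 3 days with compound at 0.001–100 μg/mL, triplicate per dose. Cell concentration and viability read by trypan blue exclusion; CD50 = concentration halving cell proliferation. Values averaged from two independent experiments.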

[3] = biological target: Human immunodeficiency virus type 1 reverse transcriptase (Human immunodeficiency virus 1, UniProt Q72547); experiment: Inhibition of DNA synthesis by HIV reverse transcriptase
[4] = tested on: MT4; experiment: The concentration required to cause a 50% inhibition of HIV reproduction was determined in MT-4 cell culture for liposome-entrapped forms.; type: functional; settings: Homo sapiens, read-out: ID50 (the source's name)
Method in brief: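 HIV-1 GKV-4046 in MT-4 cells, MOI 0.2–0.5, 3-day culture, p24 immunoassay read-out. Compounds given in phosphatidylcholine liposomes: dry lipid film hydrated with compound in PBS pH 7.0 (1:124 drug/lipid, 1 mM compound), extruded down to 0.1 μm pores (mean 0.16 μm); 40–50% entrapment. ID50 from two independent experiments.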

[5] = Half life period in human blood serum was determined at 37 degrees Centigrade; type: ADME, Plasma
Method in brief: (§1)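 Compounds held at 37 °C in human blood serum or in phosphate buffer, pH 7.5. For serum samples, precipitated proteins were spun off after thawing. Remaining material was analysed by RP-18 HPLC with a 0–25% linear gradient of 70% ethanol in 0.05 M triethylammonium bicarbonate (pH 7.5–8.0) over 25 min. Total loaded taken as 100%. Half-lives were averaged from at least three experiments.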

[6] = Half life period in phosphate buffer (pH 7.5) was determined at 37 degrees Centigrade; type: ADME; method in brief: as §1

SMILES	IC50 [1] [µM]	CC50 [2] [µM]	IC50 [3] [µM]	IC50 [4] [µM]	half-life [5] [h]	half-life [6] [h]
Nc1ncnc2c1ncn2C1C=CC(OCP(=O)(O)OP(=O)(O)C(Br)(Br)P(=O)(O)OP(=O)(O)COC2C=CC(n3cnc4c(N)ncnc43)C2)C1 (stereo unspecified)	5.4	> 110	> 200			
Nc1nc(O)c2ncn(C3C=CC(OCP(=O)(O)O)C3)c2n1 (stereo unspecified)	201	> 320				
Nc1nc2c(ncn2C2C=CC(OCP(=O)(O)OP(=O)(O)C(Br)(Br)P(=O)(O)O)C2)c(=O)[nH]1 (stereo unspecified)			> 200			
Nc1ncnc2c1ncn2C1C=CC(OCP(=O)(O)OP(=O)(O)C(F)(F)P(=O)(O)OP(=O)(O)COC2C=CC(n3cnc4c(N)ncnc43)C2)C1 (stereo unspecified)			20			
Nc1ncnc2c1ncn2C1C=CC(OCP(=O)(O)OP(=O)(O)OP(=O)(O)OP(=O)(O)COC2C=CC(n3cnc4c(N)ncnc43)C2)C1 (stereo unspecified)	2	131	2	1.2		
Nc1nc2c(ncn2C2C=CC(OCP(=O)(O)OP(=O)(O)OP(=O)(O)OP(=O)(O)COC3C=CC(n4cnc5c(=O)[nH]c(N)nc54)C3)C2)c(=O)[nH]1 (stereo unspecified)	> 12	> 12	0.7	0.5	3	12
Cc1cn([C@H]2C[C@H](N=[N+]=[N-])[C@@H](CO)O2)c(=O)[nH]c1=O [ZIDOVUDINE]	0.004	140				
Nc1nc2c(ncn2C2C=CC(OCP(=O)(O)OP(=O)(O)C(F)(F)P(=O)(O)O)C2)c(=O)[nH]1 (stereo unspecified)	> 200	144	25		7	> 24
Nc1nc2c(ncn2C2C=CC(OCP(=O)(O)OP(=O)(O)OP(=O)(O)O)C2)c(=O)[nH]1 (stereo unspecified)	7.2	20.5	0.3	< 1		
Nc1nc2c(ncn2C2C=CC(OCP(=O)(O)OP(=O)(O)C(Br)(Br)P(=O)(O)OP(=O)(O)COC3C=CC(n4cnc5c(=O)[nH]c(N)nc54)C3)C2)c(=O)[nH]1 (stereo unspecified)			> 250			
Nc1nc2c(ncn2C2C=CC(OCP(=O)(O)OP(=O)(O)OP(=O)(O)COC3C=CC(n4cnc5c(=O)[nH]c(N)nc54)C3)C2)c(=O)[nH]1 (stereo unspecified)	9	56	8			
Nc1ncnc2c1ncn2C1C=CC(OCP(=O)(O)OP(=O)(O)OP(=O)(O)COC2C=CC(n3cnc4c(N)ncnc43)C2)C1 (stereo unspecified)	6.6	146	10			
Cc1cn([C@H]2C=C[C@@H](CO)O2)c(=O)[nH]c1=O [STAVUDINE]	0.24	314				
Nc1ncnc2c1ncn2C1C=CC(OCP(=O)(O)OP(=O)(O)C(F)(F)P(=O)(O)O)C1 (stereo unspecified)			25			
Nc1ncnc2c1ncn2C1C=CC(OCP(=O)(O)OP(=O)(O)OP(=O)(O)O)C1 (stereo unspecified)	> 10	212	0.2			
Nc1ncnc2c1ncn2C1C=CC(OCP(=O)(O)OP(=O)(O)C(Br)(Br)P(=O)(O)O)C1 (stereo unspecified)	80	> 160	> 1000			
Nc1nc(O)c2ncn(C3C=CC(OCP(=O)(O)OP(=O)(O)C(F)(F)P(=O)(O)OP(=O)(O)COC4C=CC(n5cnc6c(O)nc(N)nc65)C4)C3)c2n1 (stereo unspecified)	60	84	15		3	15
Nc1nc2c(ncn2[C@H]2C[C@H](O)[C@@H](COP(=O)(O)OP(=O)(O)OP(=O)(O)O)O2)c(=O)[nH]1 [DEOXYGUANOSINE TRIPHOSPHATE]					0.3	> 24
